Laboratory results as given in ChEMBL document CHEMBL1268948, “1,6-AnhMurNAc derivatives for assay development of amidase AmiD” (Bioorg Med Chem, 2010).
One block for each compound: values may come before it. The source made the active and inactive calls. No cut-off for these calls is given here.

Key:
Escherichia coli [1] = test: Inhibition of Escherichia coli N-acetyl-muramoyl-L-alanine amidase AmiD assessed as residual activity at 1 mM after 20 mins; values are per cent of control
Escherichia coli [2] = test: Inhibition of Escherichia coli N-acetyl-muramoyl-L-alanine amidase AmiD assessed as residual activity at 0.5 mM after 20 mins; values are per cent of control
Escherichia coli [3] = test: Inhibition of Escherichia coli N-acetyl-muramoyl-L-alanine amidase AmiD assessed as residual activity at 100 uM after 20 mins
Procedure, shortened: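 Periplasmic soluble E. coli AmiD (sAmiD, 39 nM) was preincubated with the test compound for 20 min at 30 °C in 20 mM sodium phosphate buffer containing 48 nM ZnCl₂. Residual activity was taken as the initial rate of hydrolysis of 29 µM TCT (GlcNAc-anhMurNAc-tetrapeptide) added afterwards. The reaction was stopped after 20 min with diluted H₃PO₄ and analysed by RP-HPLC.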

Escherichia coli [4] = test: Inhibition of Escherichia coli N-acetyl-muramoyl-L-alanine amidase AmiD assessed as residual activity at 1 mM preincubated for 30 mins

inhibition (Escherichia coli [4]): inactive | inhibition (Escherichia coli [3]): inactive
SMILES: CC(=O)N[C@H]1[C@@H]2OC[C@@H](O2)[C@@H](O)[C@H]1O[C@H](C)C(=O)Nc1ccc(C(F)(F)F)cc1

inhibition (Escherichia coli [4]): inactive | inhibition (Escherichia coli [3]): inactive
SMILES: CC(=O)N[C@H]1[C@@H]2OC[C@@H](O2)[C@@H](O)[C@H]1O[C@H](C)C(=O)Nc1ccc(C(C)=O)cc1

The next lines start with the compound.

SMILES: CC(=O)N[C@H]1[C@@H]2OC[C@@H](O2)[C@@H](O)[C@H]1O[C@H](C)C(=O)N[C@@H](C)C(=O)N[C@H](CCC(=O)Nc1ccccc1)C(=O)O
residual activity (Escherichia coli [1]): 64% | residual activity (Escherichia coli [2]): 83% | inhibition (Escherichia coli [3]): inactive

SMILES: CC(=O)N[C@H]1[C@@H]2OC[C@@H](O2)[C@@H](OCc2ccccc2)[C@H]1O[C@H](C)C(=O)O
inhibition (Escherichia coli [4]): inactive

SMILES: CC(=O)N[C@H]1[C@@H]2OC[C@@H](O2)[C@@H](O)[C@H]1O[C@H](C)C(=O)Nc1ccccc1
inhibition (Escherichia coli [4]): inactive | inhibition (Escherichia coli [3]): inactive

SMILES: CC(=O)N[C@H]1[C@@H]2OC[C@@H](O2)[C@@H](O)[C@H]1O[C@H](C)C(=O)N[C@@H](C)C(=O)Nc1ccc([N+](=O)[O-])cc1
inhibition (Escherichia coli [4]): inactive | inhibition (Escherichia coli [3]): inactive
